Compound activity from PubChem.
Shown is part of a subset that was picked to be rich in hits.
Lmaj promast: Leishmania major promastigote growth inhibition, primary screen; Leishmania major promastigotes, resazurin fluorescence viability; inhibition, % at 10 µM; 9% of 200,000 active; AID 1063, 2008;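 further: promastigotes grown with compound for 44 hours at 28 °C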
PKD1 kinase inh: inhibitors of human PKD1 kinase, biochemical, fluorescence polarization | inhibition, % (test concentration not listed) | AID 797, 2007 | PKD1 kinase fluorescence polarization assay | 0.056% of 200,000 active
Avidin bead fluor: green autofluorescence of compounds with avidin beads – biophysical, 488/530 nm, flow cytometry, artefact control, profiling panel; compound fluorescence 488/530 nm; hits give high values; fluorescence (KMESF) at 10 µM; 0.38% of 220,000 active; AID 1775, 2009; in the data active means fluorescence above about 47
ABCB1 inh: ABCB1 efflux pump inhibitors, primary screen, cell-based, multiplex, flow cytometry, ABCG2 counter-screen. CCRF-Adr cells, JC-1 efflux. inhibition, % at 6.6 µM. 0.067% of 190,000 active. AID 1326, 2008; in the data active means inhibition above about 40%;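 further: higher value means more JC-1 retained so stronger ABCB1 efflux block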
ABCG2 block: ABCG2 efflux pump inhibitors, primary screen, multiplex with ABCB1, IgMXP3 cells, flow cytometry. Broad substrate specificity ATP-binding cassette transporter ABCG2 (Homo sapiens), Q9UNQ0. JC-1 efflux. inhibition, % at 6.6 µM. 0.1% of 190,000 active. AID 1325, 2008;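 active means inhibition above 80%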
Target sequence (Q9UNQ0 whole entry, looked up): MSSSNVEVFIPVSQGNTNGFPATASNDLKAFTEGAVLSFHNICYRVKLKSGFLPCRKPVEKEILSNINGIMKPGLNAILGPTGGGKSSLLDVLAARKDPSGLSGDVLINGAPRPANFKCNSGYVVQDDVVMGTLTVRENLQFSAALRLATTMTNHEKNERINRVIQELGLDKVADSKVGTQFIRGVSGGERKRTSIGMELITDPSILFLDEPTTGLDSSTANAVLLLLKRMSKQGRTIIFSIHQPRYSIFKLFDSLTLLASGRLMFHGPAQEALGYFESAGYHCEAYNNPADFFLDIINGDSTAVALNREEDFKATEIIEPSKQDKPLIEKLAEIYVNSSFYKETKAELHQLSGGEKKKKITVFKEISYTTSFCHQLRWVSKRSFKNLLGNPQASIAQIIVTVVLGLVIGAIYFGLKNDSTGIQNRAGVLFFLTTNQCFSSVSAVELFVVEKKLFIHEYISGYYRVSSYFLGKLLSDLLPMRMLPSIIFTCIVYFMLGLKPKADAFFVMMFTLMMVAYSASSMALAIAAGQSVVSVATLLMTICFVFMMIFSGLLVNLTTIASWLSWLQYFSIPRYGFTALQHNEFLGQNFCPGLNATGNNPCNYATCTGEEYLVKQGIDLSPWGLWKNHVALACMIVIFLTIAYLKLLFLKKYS
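Test system: IgMXP3 cells (ABCG2) mixed with DDAO far-red-labelled CCRF-Adr cells (ABCB1). Reagent: JC-1 transporter substrate. Compound dosing: single test compound dose, 6.6 µM final. Times: 10 min compound exposure, 25 °C. Detection: flow cytometry of retained JC-1 fluorescence. Read-out basis: efflux inhibition in percent versus controls. Controls: nicardipine and DMSO wells.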
GSH fluor: compound fluorescence on glutathione beads, profiling panel, artefact control, biophysical, 488/530 nm, flow cytometry; GSH beads flow cytometry, compound fluorescence 488/530 nm; hits give high values; 0.25% of 190,000 active; fluorescence (KMESF) at 10 µM; AID 1776, 2009; in the data active means fluorescence above about 89;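 further: glutathione beads carrying GST-tagged Bcl family fusion proteins plus one bare bead set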
Large screens that a line does not name were inactive. Unless noted, no stated cut-off is given here; in the data, active means inhibition above about 50%; inactive means the rest.

O=C1c2ccccc2-c2onc3ccc(NCCCn4ccnc4)c1c23	Lmaj promast 100.1, PKD1 kinase inh 94.4
COc1ccc(N(C)S(=O)(=O)c2cccc(C(=O)N(C)Cc3ccc(C)o3)c2)cc1	none
Cc1ccc(-n2c(SCC(=O)NC3CCS(=O)(=O)C3)nc3ccccc3c2=O)cc1 (configuration not stated)	none
COc1cc(C)c(NC(=S)Nc2cccc(Cl)c2C)cc1OC	none
Cc1cc(N2CCN(C)CC2)nc2ccc(NC(=S)NCc3cccs3)cc12	Lmaj promast 99.2
NNc1nc2ccc(F)cc2s1	Lmaj promast 96
O=c1c2ccccc2nc(/C=C/c2ccc3c(c2)OCO3)n1CCCO	Avidin bead fluor 107
CC1C(=O)CCC1(C(=O)O)c1ccccc1 (configuration not stated)	Avidin bead fluor 49
Cc1ccc(C)c(NCc2ccccc2CO)c1	none
CCCCCOc1ccc(Br)cc1CSC(=N)N	Lmaj promast 100.1
COc1ccccc1C/C(N)=N/OC(=O)c1ccco1	none
C=CCn1c(CNC(=O)c2ccccc2F)nnc1SCC(=O)NC(C)c1ccccc1 (configuration not stated)	none
CC(C)c1ccc(C(=O)NCCCN(C)C)cc1	none
COc1cccc(/C=N/Nc2nccnc2Cl)c1O	Lmaj promast 100.3
CN(C)c1ccc(/C=N/N=C(N)N)cc1[N+](=O)[O-]	none
CCN1CCN(C(=S)c2ccc(OC)cc2)CC1	Lmaj promast 100
O=C(N/N=C/c1ccc(O)cc1)c1ccc(COc2cc(Cl)ccc2Cl)o1	none
c1ccc(Nc2nc(N3CCNCC3)nc(N3CCOCC3)n2)cc1	none
CN(C)S(=O)(=O)c1cccc(NC(=S)N2CCc3ccccc32)c1	Avidin bead fluor 154
S=c1[nH]nc(Cn2cnc3ccccc32)n1-c1ccccc1	none
COc1ccccc1OCCNC(=O)Cc1ccc(Cl)c(Cl)c1	none
CN(c1nc2ccccc2n2c(C3CC3)nnc12)S(=O)(=O)c1ccccc1	none (no result: Lmaj promast, PKD1 kinase inh, ABCB1 inh, ABCG2 block, GSH fluor)
CCOc1ccc(-c2nnc(-c3ccncc3)o2)cc1OCC	Lmaj promast 78
Cc1ccc(S(=O)(=O)NN/C(=N/S(=O)(=O)c2ccccc2)c2ccccc2)cc1	none
CC1C/C(=C/c2ccncc2)C(=O)/C(=C/c2ccncc2)C1 (configuration not stated)	Lmaj promast 101
CCC(=O)Nc1ccc(C(=O)Cn2ncc(Cl)c(Cl)c2=O)cc1	none (no result: Lmaj promast, PKD1 kinase inh, ABCB1 inh, ABCG2 block, GSH fluor)
COc1cc2c(cc1NC(=O)CSc1nc3cc(Cl)ccc3s1)oc1ccccc12	Lmaj promast 51
CCOC(=O)C1=C(C)NC(C)=C(C(=O)OCC)C1c1cc(N)ccc1OC(F)F	Lmaj promast 54.7
C#CCSc1nnc(-c2sc(-c3ccccc3)nc2C)n1C	none
CCOC(=O)C(C)Oc1ccccc1C1NC(=O)NC(C)=C1C(=O)Nc1ccc(C)c(C)c1 (configuration not stated)	Lmaj promast 75.8
CNc1cc(C)nc(N2CCOCC2)n1	none (no result: Lmaj promast, PKD1 kinase inh, ABCB1 inh, ABCG2 block, GSH fluor)
CCN(CC)CC#CCC(OC)(c1ccccc1)c1ccccc1	Lmaj promast 54.6
CCOc1ccc(OCCCCn2ccnc2)cc1	none
Brc1cccc(OCCCCN2CCCCC2)c1	Lmaj promast 98.1
